Results as given in ChEMBL document CHEMBL1156941, “Discovery of small molecule isozyme non-specific inhibitors of mammalian acetyl-CoA carboxylase 1 and 2” (Bioorg Med Chem Lett, 2010).

Assays:
[1] = biological target: Acetyl-CoA carboxylase 2 (Homo sapiens, UniProt O00763); assay: Inhibition of human recombinant ACC2 expressed in CHO cells after 1 hr by fluorescence reader; format: cell-based
Procedure, shortened: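 Purified recombinant human ACC2, from conditioned medium captured on avidin resin and eluted with biotin, then dialyzed. Compounds in DMSO, final DMSO 1%. Run 1 h at room temperature. ADP measured by Transcreener fluorescence polarization after a further 1 h.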

[2] = biological target: Acetyl-CoA carboxylase 1 (Rattus norvegicus, UniProt P11497); assay: Inhibition of rat liver ACC1 after 7 mins by liquid scintillation counter
[3] = Half life in rat at 5 mg/kg, po; format: ADME, organism-based; set-up: dose 5 mg/kg, route oral; conditions: in vivo
Procedure, shortened: (§1)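 Rat pharmacokinetics. Intravenous dose 1 mg/kg, giving CL in mL/min/kg and Vdss in L/kg. Oral dose 5 mg/kg, giving Cmax in ng/mL, %F and t1/2 in h.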

[4] = Oral bioavailability in rat at 5 mg/kg; format: ADME, organism-based; conditions: in vivo; procedure, shortened: as §1
[5] = Clearance in rat at 1 mg/kg, iv; format: ADME, organism-based; set-up: dose 1 mg/kg, route intravenous; conditions: in vivo; procedure, shortened: as §1
[6] = Volume of distribution at steady state in rat at 1 mg/kg, iv; format: ADME, organism-based; set-up: dose 1 mg/kg, route intravenous; conditions: in vivo, read-out: Vdss; procedure, shortened: as §1
[7] = Cmax in rat at 5 mg/kg, po; format: ADME, organism-based; set-up: dose 5 mg/kg, route oral; conditions: in vivo; procedure, shortened: as §1
[8] = Half life in rat at 1 mg/kg, iv administered with methylcellulose; format: ADME, organism-based; set-up: dose 1 mg/kg, route intravenous; conditions: in vivo
[9] = Volume of distribution at steady state in rat at 1 mg/kg, iv administered with methylcellulose; format: ADME, organism-based; set-up: dose 1 mg/kg, route intravenous; conditions: in vivo, read-out: Vdss
[10] = Clearance in rat at 1 mg/kg, iv administered with methylcellulose; format: ADME, organism-based; set-up: dose 1 mg/kg, route intravenous; conditions: in vivo
[11] = Oral bioavailability in rat at 3 mg/kg administered with spray-dried dispersion; format: ADME, organism-based; conditions: in vivo
[12] = Oral bioavailability in rat at 3 mg/kg administered with methylcellulose; format: ADME, organism-based; conditions: in vivo
[13] = Oral bioavailability in rat at 3 mg/kg administered with lipid emulsion; format: ADME, organism-based; conditions: in vivo
[14] = Volume of distribution at steady state in Beagle dog at 1 mg/kg, iv administered with 40% PEG400 and 60% glycerol; format: ADME, organism-based, Canis lupus familiaris; set-up: dose 1 mg/kg, route intravenous; conditions: in vivo, read-out: Vdss
[15] = Half life in Beagle dog at 1 mg/kg, iv administered with 40% PEG400 and 60% glycerol; format: ADME, organism-based, Canis lupus familiaris; set-up: dose 1 mg/kg, route intravenous; conditions: in vivo
[16] = Clearance in Beagle dog at 1 mg/kg, iv administered with 40% PEG400 and 60% glycerol; format: ADME, organism-based, Canis lupus familiaris; set-up: dose 1 mg/kg, route intravenous; conditions: in vivo

Acetyl-CoA carboxylase 2, sequence (O00763 whole entry): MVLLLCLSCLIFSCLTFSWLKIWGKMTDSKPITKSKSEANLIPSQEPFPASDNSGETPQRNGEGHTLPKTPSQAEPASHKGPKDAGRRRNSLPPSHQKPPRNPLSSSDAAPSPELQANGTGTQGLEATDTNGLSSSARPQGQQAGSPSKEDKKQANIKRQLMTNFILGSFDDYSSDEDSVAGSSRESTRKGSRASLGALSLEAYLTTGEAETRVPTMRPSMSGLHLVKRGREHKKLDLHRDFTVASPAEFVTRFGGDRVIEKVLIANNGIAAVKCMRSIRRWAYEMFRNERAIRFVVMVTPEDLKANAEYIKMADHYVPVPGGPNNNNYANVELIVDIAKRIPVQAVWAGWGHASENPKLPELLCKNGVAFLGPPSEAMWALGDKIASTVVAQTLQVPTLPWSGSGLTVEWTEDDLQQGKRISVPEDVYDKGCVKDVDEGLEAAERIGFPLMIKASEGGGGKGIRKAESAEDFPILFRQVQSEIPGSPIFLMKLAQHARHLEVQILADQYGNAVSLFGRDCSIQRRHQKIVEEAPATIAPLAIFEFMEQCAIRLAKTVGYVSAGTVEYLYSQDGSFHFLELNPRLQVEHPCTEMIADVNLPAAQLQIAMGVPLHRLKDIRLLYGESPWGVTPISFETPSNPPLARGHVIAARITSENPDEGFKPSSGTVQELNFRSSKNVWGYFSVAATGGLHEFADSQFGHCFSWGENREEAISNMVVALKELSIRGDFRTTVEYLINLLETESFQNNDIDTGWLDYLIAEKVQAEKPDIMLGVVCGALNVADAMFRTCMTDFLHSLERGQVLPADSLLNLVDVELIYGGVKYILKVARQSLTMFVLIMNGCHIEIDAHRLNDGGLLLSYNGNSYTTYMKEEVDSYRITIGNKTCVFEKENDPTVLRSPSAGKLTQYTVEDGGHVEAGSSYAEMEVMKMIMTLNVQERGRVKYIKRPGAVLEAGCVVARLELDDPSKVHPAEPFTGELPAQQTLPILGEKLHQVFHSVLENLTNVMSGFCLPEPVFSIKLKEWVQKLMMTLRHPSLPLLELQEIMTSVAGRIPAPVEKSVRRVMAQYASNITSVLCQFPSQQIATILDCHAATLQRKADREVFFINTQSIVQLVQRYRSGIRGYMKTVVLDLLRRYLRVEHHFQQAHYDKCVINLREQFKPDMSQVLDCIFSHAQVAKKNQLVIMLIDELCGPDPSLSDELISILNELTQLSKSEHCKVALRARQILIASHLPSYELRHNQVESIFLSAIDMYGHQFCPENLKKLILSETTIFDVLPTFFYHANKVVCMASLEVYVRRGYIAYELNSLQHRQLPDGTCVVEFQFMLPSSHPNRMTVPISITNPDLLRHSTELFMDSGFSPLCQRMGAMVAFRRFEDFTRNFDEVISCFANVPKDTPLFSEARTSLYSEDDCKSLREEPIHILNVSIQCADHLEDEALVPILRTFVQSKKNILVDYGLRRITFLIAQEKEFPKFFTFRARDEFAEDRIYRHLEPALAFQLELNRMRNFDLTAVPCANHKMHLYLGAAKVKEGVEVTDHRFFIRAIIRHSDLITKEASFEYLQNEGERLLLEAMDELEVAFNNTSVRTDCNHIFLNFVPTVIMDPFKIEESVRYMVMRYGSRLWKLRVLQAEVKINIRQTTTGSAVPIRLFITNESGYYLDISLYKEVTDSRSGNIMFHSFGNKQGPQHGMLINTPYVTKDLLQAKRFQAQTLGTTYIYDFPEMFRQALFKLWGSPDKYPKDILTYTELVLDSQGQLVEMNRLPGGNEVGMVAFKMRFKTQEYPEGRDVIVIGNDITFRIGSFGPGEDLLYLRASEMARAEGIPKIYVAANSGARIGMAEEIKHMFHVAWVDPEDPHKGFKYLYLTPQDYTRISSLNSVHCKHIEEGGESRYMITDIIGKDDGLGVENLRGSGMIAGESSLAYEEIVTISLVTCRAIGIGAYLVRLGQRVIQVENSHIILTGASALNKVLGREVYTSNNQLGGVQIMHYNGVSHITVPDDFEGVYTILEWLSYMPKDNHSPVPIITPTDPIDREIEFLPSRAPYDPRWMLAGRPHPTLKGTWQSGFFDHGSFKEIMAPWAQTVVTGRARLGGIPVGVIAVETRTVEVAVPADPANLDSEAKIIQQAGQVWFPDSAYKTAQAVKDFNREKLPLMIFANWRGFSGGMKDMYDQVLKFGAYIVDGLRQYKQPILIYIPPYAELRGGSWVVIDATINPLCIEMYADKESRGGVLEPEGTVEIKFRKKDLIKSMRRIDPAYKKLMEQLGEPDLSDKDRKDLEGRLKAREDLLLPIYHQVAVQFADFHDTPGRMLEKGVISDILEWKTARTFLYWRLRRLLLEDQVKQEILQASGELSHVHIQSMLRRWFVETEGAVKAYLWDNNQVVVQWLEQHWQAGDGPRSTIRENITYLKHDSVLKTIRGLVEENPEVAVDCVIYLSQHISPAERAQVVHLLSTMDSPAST

COc1cccc2c1C(=O)CC1(CCN(C(=O)c3ccc4[nH]c(C)nc4c3)CC1)O2
IC50 [1]: > 1000 nM | IC50 [2]: 663 nM

Cc1cc(C(=O)N2CCC3(CC2)CC(=O)c2cc(-c4ccn(C)n4)ccc2O3)cc2cn[nH]c12
IC50 [1]: 6.1 nM | IC50 [2]: 31 nM

Cc1cc(-c2ccc3c(c2)C(=O)CC2(CCN(C(=O)c4cc(C)c5[nH]ncc5c4)CC2)O3)n[nH]1
IC50 [1]: 7.6 nM | IC50 [2]: 18 nM

COc1cccc2c1C(=O)CC1(CCN(C(=O)c3ccc4[nH]c(-c5ccccn5)nc4c3)CC1)O2
IC50 [1]: 12 nM | IC50 [2]: 26 nM

Cc1cc(C)c2c(c1)C(=O)CC1(CCN(C(=O)c3cccc4cn[nH]c34)CC1)O2
IC50 [1]: > 1000 nM

COc1cccc2c1C(=O)CC1(CCN(C(=O)c3cccc4cn[nH]c34)CC1)O2
IC50 [1]: > 1000 nM

Cc1cc(C(=O)N2CCC3(CC2)CC(=O)c2nc(N)ccc2O3)cc2cn[nH]c12
IC50 [2]: 1350 nM

Cc1cc(C(=O)N2CCC3(CC2)CC(=O)c2c(ccnc2OC(C)C)O3)cc2cn[nH]c12
IC50 [1]: 4.5 nM | IC50 [2]: 30 nM

COc1cccc2c1C(=O)CC1(CCN(C(=O)c3ccc4nn[nH]c4c3)CC1)O2
IC50 [1]: 505 nM | IC50 [2]: 2970 nM

Cc1ccc2cc(CC3CCN(C(=O)c4cccc5cn[nH]c45)CC3)ccc2n1
half-life [3]: 1.7 h | bioavailability [4]: 45% | clearance [5]: 44.3 mL/min/kg | Vd [6]: 2.4 L/kg | Cmax [7]: 617 ng/mL | IC50 [2]: 3380 nM

Cc1ccc2cc(CC3CCN(C(=O)c4cccc(-c5cn[nH]c5)c4)CC3)ccc2n1
IC50 [2]: 1270 nM

Cc1ccc2cc(CC3CCN(C(=O)c4cccc(-c5cc[nH]n5)c4)CC3)ccc2n1
half-life [3]: 1.8 h | bioavailability [4]: 7% | clearance [5]: 34.1 mL/min/kg | Vd [6]: 2.8 L/kg | Cmax [7]: 91.5 ng/mL | IC50 [2]: 3010 nM

CNC(=O)c1cc2cc(C(=O)N3CCC4(CC3)CC(=O)c3c(OC)cccc3O4)ccc2[nH]1
IC50 [1]: 11 nM | IC50 [2]: 43 nM

Cc1ncc(-c2ccc3c(c2)C(=O)CC2(CCN(C(=O)c4cc(C)c5[nH]ncc5c4)CC2)O3)o1
IC50 [1]: 39 nM | IC50 [2]: 17 nM

COc1nccc2c1C(=O)CC1(CCN(C(=O)c3cc(C)c4[nH]ncc4c3)CC1)O2
IC50 [2]: 86 nM

Cc1noc(C)c1-c1ccc2c(c1)C(=O)CC1(CCN(C(=O)c3cc(C)c4[nH]ncc4c3)CC1)O2
IC50 [1]: 6.4 nM | IC50 [2]: 13 nM

Cn1cc(-c2cc3c(cn2)OC2(CCN(C(=O)c4ccc5nc(-c6ccn(C)n6)[nH]c5c4)CC2)CC3=O)cn1
IC50 [2]: 975 nM

Cc1cc(C(=O)N2CCC3(CC2)CC(=O)c2cc(-c4cnn(C)c4)ncc2O3)cc2cn[nH]c12
IC50 [2]: 24.6 nM

Cc1cc2c(cc1C)C(=O)CC1(CCN(C(=O)c3cccc4cn[nH]c34)CC1)O2
IC50 [1]: 400 nM

COc1nc(C)cc2c1C(=O)CC1(CCN(C(=O)c3cc(C)c4[nH]ncc4c3)CC1)O2
IC50 [1]: 48 nM | IC50 [2]: 34 nM

Cc1cc(C(=O)N2CCC3(CC2)CC(=O)c2c(ccnc2OCC(C)C)O3)cc2cn[nH]c12
IC50 [1]: 98 nM | IC50 [2]: 23 nM

Cc1nc(-c2ccc3c(c2)C(=O)CC2(CCN(C(=O)c4cc(C)c5[nH]ncc5c4)CC2)O3)co1
IC50 [1]: 30 nM | IC50 [2]: 19 nM

CCOc1nccc2c1C(=O)CC1(CCN(C(=O)c3cc(C)c4[nH]ncc4c3)CC1)O2
IC50 [2]: 61 nM

Cc1n[nH]c2c(C)cc(C(=O)N3CCC4(CC3)CC(=O)c3c(ccnc3OC(C)C)O4)cc12
half-life [8]: 1.4 h | Vd [9]: 3.3 L/kg | clearance [10]: 31 mL/min/kg | bioavailability [11]: 52% | bioavailability [12]: 32% | IC50 [1]: 20 nM | bioavailability [13]: 8% | Vd [14]: 1.6 L/kg | half-life [15]: 6.1 h | clearance [16]: 3.6 mL/min/kg | IC50 [2]: 12 nM

Cc1cc(C(=O)N2CCC3(CC2)CC(=O)c2cc(-c4cc[nH]n4)ccc2O3)cc2cn[nH]c12
IC50 [1]: 4.5 nM | IC50 [2]: 18 nM

COc1cccc2c1C(=O)CC1(CCN(C(=O)c3cc(C)c4[nH]c(C(N)=O)cc4c3)CC1)O2
IC50 [1]: 16 nM | IC50 [2]: 65 nM

COc1cccc2c1C(=O)CC1(CCN(C(=O)c3ccc4nc(-c5ccccc5)[nH]c4c3)CC1)O2
IC50 [1]: 16 nM | IC50 [2]: 16 nM

COc1cccc2c1C(=O)CC1(CCN(C(=O)c3ccc4[nH]c(C(N)=O)nc4c3)CC1)O2
IC50 [1]: 16 nM | IC50 [2]: 35 nM

COc1cccc2c1C(=O)CC1(CCN(C(=O)c3ccc4nc[nH]c4c3)CC1)O2
IC50 [1]: 111 nM | IC50 [2]: 216 nM

Cc1ccc2cc(CC3CCN(C(=O)c4ccnc5ccccc45)CC3)ccc2n1
IC50 [2]: 8910 nM

Cc1cc2c(cc1C)C(=O)CC1(CCN(C(=O)c3cc(C)c4[nH]ncc4c3)CC1)O2
IC50 [1]: 48 nM | IC50 [2]: 22 nM

COc1cccc2c1C(=O)CC1(CCN(C(=O)c3cc(C)c4[nH]ncc4c3)CC1)O2
IC50 [1]: 6.5 nM | IC50 [2]: 104 nM

COc1cc2c(cn1)OC1(CCN(C(=O)c3cc(C)c4[nH]ncc4c3)CC1)CC2=O
IC50 [2]: 182 nM

Cc1ccc2c(n1)C(=O)CC1(CCN(C(=O)c3cc(C)c4[nH]ncc4c3)CC1)O2
IC50 [2]: 366 nM

Cc1n[nH]c2ccc(C(=O)N3CCC4(CC3)CC(=O)c3ncccc3O4)cc12
IC50 [1]: 640 nM | IC50 [2]: 766 nM

COc1cccc2c1C(=O)CC1(CCN(C(=O)c3ccc4c(C)n[nH]c4c3)CC1)O2
IC50 [1]: 164 nM | IC50 [2]: 220 nM

COc1cccc2c1C(=O)CC1(CCN(C(=O)c3cc(C)c4[nH]nc(C)c4c3)CC1)O2
IC50 [1]: 11 nM | IC50 [2]: 42 nM

CCc1cc(C(=O)N2CCC3(CC2)CC(=O)c2c(OC)cccc2O3)cc2cn[nH]c12
IC50 [1]: 151 nM | IC50 [2]: 102 nM

Cc1cc(C(=O)N2CCC3(CC2)CC(=O)c2cc(-c4cnn(C)c4)ccc2O3)cc2cn[nH]c12
IC50 [2]: 7.5 nM

COc1cccc2c1C(=O)CC1(CCN(C(=O)c3ccc4nc(-c5cccnc5)[nH]c4c3)CC1)O2
IC50 [1]: 19 nM | IC50 [2]: 26 nM

COc1cccc2c1C(=O)CC1(CCN(C(=O)c3ccc4nc(-c5ccncc5)[nH]c4c3)CC1)O2
IC50 [1]: 51 nM | IC50 [2]: 60 nM

COc1cccc2c1C(=O)CC1(CCN(C(=O)c3ccc4nc(-c5ccnnc5)[nH]c4c3)CC1)O2
IC50 [2]: 101 nM

Cc1cc(C(=O)N2CCC3(CC2)CC(=O)c2ncccc2O3)cc2cn[nH]c12
IC50 [2]: 154 nM

Cc1n[nH]c2c(C)cc(C(=O)N3CCC4(CC3)CC(=O)c3ncccc3O4)cc12
IC50 [1]: 363 nM | IC50 [2]: 249 nM

COc1cccc2c1C(=O)CC1(CCN(C(=O)c3ccc4nc(-c5ccn(C)n5)[nH]c4c3)CC1)O2
IC50 [2]: 19 nM

Cc1cc(C(=O)N2CCC3(CC2)CC(=O)c2cc(-c4cn[nH]c4)ccc2O3)cc2cn[nH]c12
IC50 [2]: 7.4 nM

O=C1CC2(CCN(C(=O)c3cccc4cn[nH]c34)CC2)Oc2ccc(Cl)cc21
IC50 [1]: 2130 nM

COc1cccc2c1C(=O)CC1(CCN(C(=O)c3cc(C)c4nc[nH]c4c3)CC1)O2
IC50 [1]: 126 nM | IC50 [2]: 172 nM
